Columns and labels:
Assay type in all cases: functional
Rattus norvegicus [1] = species on record: Rattus norvegicus; assay: Change in plasma total cholesterol in normocholesterolemic rats at 0.2 % composition of dose with diet given in a period of 3 days.
Procedure, shortened: (§1)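 Young male Wistar rats (120–150 g) fed basal powdered rodent diet ad libitum, with compound mixed into the diet at 0.2% w/w for 3 or 7 days. Plasma triglyceride and total cholesterol were then measured by standard enzymatic methods. Results are % change relative to controls.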

Rattus norvegicus [2] = species on record: Rattus norvegicus; assay: Change in plasma triglycerides in normocholesterolemic rats at 0.2 % composition of dose with diet given in a period of 3 days.; procedure, shortened: as §1
Rattus norvegicus [3] = assay: Percent change in plasma triglycerides in cholesterol-fed rats at 200 mg/kg dose given in a period of 3 days
Procedure, shortened: (§2)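 Young male Wistar rats (120–150 g), groups of eight, fed ad libitum rodent diet with 0.5% w/w cholesterol and 0.25% cholic acid for 10 days. Compound suspended in 0.5% w/w tragacanth mucilage and given daily by stomach tube over the final 3 days; controls got vehicle. After overnight starvation, rats were killed 3 h post final dose and cardiac blood taken into heparin.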

Rattus norvegicus [4] = assay: Percent change in plasma HDL cholesterol in cholesterol-fed rats at 200 mg/kg dose given in a period of 3 days; procedure, shortened: as §2
Rattus norvegicus [5] = assay: Ratio of plasma HDL cholesterol/total cholesterol at 200 g/kg for 3 days; conditions: in the assay text read “200 mg/kg” for “200 g/kg”; procedure, shortened: as §2
Rattus norvegicus [6] = assay: Percent change in plasma total cholesterol in cholesterol-fed rats at 200 mg/kg dose given in a period of 3 days; procedure, shortened: as §2
Rattus norvegicus [7] = species on record: Rattus norvegicus; assay: The compound was tested for % change in plasma total cholesterol in normocholesterolemic rats at 0.2 % composition of dose with diet given in a period of 7 days; procedure, shortened: as §1
Rattus norvegicus [8] = species on record: Rattus norvegicus; assay: The compound was tested for % change in plasma triglycerides in normocholesterolemic rats at 0.2 % composition of dose with diet given in a period of 7 days; procedure, shortened: as §1
[9] = Ratio of plasma HDL cholesterol/total cholesterol at 25 mg/kg for 3 days; conditions: dose 200 mg/kg; in the assay text read “200 mg/kg” for “25 mg/kg”; procedure, shortened: as §2

## CC(C)(C)c1ccc(-c2nc3ccc(-c4ccccc4)cc3c(=O)o2)cc1
Rattus norvegicus [1]
  Change: 0%
Rattus norvegicus [2]
  Change: 1%
Rattus norvegicus [3]
  Change: 0%
Rattus norvegicus [4]
  Change: 60%
Rattus norvegicus [5]
  Change in HDL/total cholesterol ratio: 74
Rattus norvegicus [6]
  Change: -8%

## COC(=O)c1cc(Br)ccc1NC(=O)c1ccc(C(C)(C)C)cc1
Rattus norvegicus [1]
  Change: -34%
Rattus norvegicus [2]
  Change: -7%
Rattus norvegicus [3]
  Change: -22%
Rattus norvegicus [4]
  Change: -7%
Rattus norvegicus [5]
  Change in HDL/total cholesterol ratio: 70
Rattus norvegicus [6]
  Change: -49%

## CNc1nc(-c2ccc(C(C)(C)C)cc2)nc2ccc(C)cc12
Rattus norvegicus [3]
  Change: 79%
Rattus norvegicus [4]
  Change: 10%
Rattus norvegicus [5]
  Change in HDL/total cholesterol ratio: -12
Rattus norvegicus [6]
  Change: 27%

## CN(C(=O)c1ccc(C(C)(C)C)cc1)c1ccc(Br)cc1C(=O)O
Rattus norvegicus [1]
  Change: -10%
Rattus norvegicus [2]
  Change: 10%
Rattus norvegicus [3]
  Change: -13%
Rattus norvegicus [4]
  Change: 33%
Rattus norvegicus [5]
  Change in HDL/total cholesterol ratio: 59
Rattus norvegicus [6]
  Change: -22%

## Cc1ccc2nc(-c3ccc(C(C)(C)C)cc3)nc(O)c2c1
Rattus norvegicus [1]
  Change: 1%
Rattus norvegicus [2]
  Change: 28%
Rattus norvegicus [3]
  Change: -18%
Rattus norvegicus [4]
  Change: 24%
Rattus norvegicus [5]
  Change in HDL/total cholesterol ratio: 25
Rattus norvegicus [6]
  Change: -17%

## CC(C)(C)c1ccc(-c2nc3ccc(Cl)cc3c(=O)o2)cc1
Rattus norvegicus [7]
  Change: -31%
Rattus norvegicus [3]
  Change: -30%
Rattus norvegicus [4]
  Change: 16%
Rattus norvegicus [5]
  Change in HDL/total cholesterol ratio: 31
Rattus norvegicus [8]
  Change: -36%
Rattus norvegicus [6]
  Change: -18%

## CC(C)(C)c1ccc(-c2nc3ccc(I)cc3c(=O)o2)cc1
Rattus norvegicus [7]
  Change: -48%
Rattus norvegicus [3]
  Change: -3%
Rattus norvegicus [4]
  Change: 17%
Rattus norvegicus [5]
  Change in HDL/total cholesterol ratio: 50
Rattus norvegicus [8]
  Change: -35%
Rattus norvegicus [6]
  Change: -26%

## CC(C)(C)c1ccc(-c2nc3ccc(C(C)(C)C)cc3c(=O)o2)cc1
Rattus norvegicus [1]
  Change: -15%
Rattus norvegicus [2]
  Change: -17%
Rattus norvegicus [3]
  Change: 52%
Rattus norvegicus [4]
  Change: 30%
Rattus norvegicus [5]
  Change in HDL/total cholesterol ratio: -17
Rattus norvegicus [6]
  Change: 63%

## CC(C)(C)c1ccc(C(=O)Nc2ccc(Br)cc2C(=O)O)cc1
Rattus norvegicus [1]
  Change: -56%
Rattus norvegicus [2]
  Change: -20%
Rattus norvegicus [3]
  Change: -26%
Rattus norvegicus [4]
  Change: 24%
Rattus norvegicus [5]
  Change in HDL/total cholesterol ratio: 70
Rattus norvegicus [6]
  Change: -29%

## Cc1ccc2nc(Cc3ccc(C(C)(C)C)cc3)oc(=O)c2c1
Rattus norvegicus [3]
  Change: 27%
Rattus norvegicus [4]
  Change: -19%
Rattus norvegicus [5]
  Change in HDL/total cholesterol ratio: -27
Rattus norvegicus [6]
  Change: 1%

## Cc1ccc2nc(-c3cccc(C(C)(C)C)c3)oc(=O)c2c1
Rattus norvegicus [7]
  Change: -4%
Rattus norvegicus [3]
  Change: 22%
[9]
  Ratio: 3
Rattus norvegicus [4]
  Change: 50%
Rattus norvegicus [8]
  Change: 25%
Rattus norvegicus [6]
  Change: 43%

## CC(C)(C)c1ccc(-c2nc3ccc(NS(=O)(=O)c4ccccc4)cc3c(=O)o2)cc1
Rattus norvegicus [1]
  Change: 5%
Rattus norvegicus [2]
  Change: 27%
Rattus norvegicus [3]
  Change: -7%
Rattus norvegicus [4]
  Change: 30%
Rattus norvegicus [5]
  Change in HDL/total cholesterol ratio: 35
Rattus norvegicus [6]
  Change: 7%

## CC(C)(C)c1ccc(-c2nc3ccc([N+](=O)[O-])cc3c(=O)o2)cc1
Rattus norvegicus [7]
  Change: 1%
Rattus norvegicus [3]
  Change: -19%
Rattus norvegicus [4]
  Change: -8%
Rattus norvegicus [5]
  Change in HDL/total cholesterol ratio: 13
Rattus norvegicus [8]
  Change: -27%
Rattus norvegicus [6]
  Change: -23%

## Cc1ccc2nc(-c3ccc(C(C)C)cc3)oc(=O)c2c1
Rattus norvegicus [1]
  Change: -11%
Rattus norvegicus [2]
  Change: 7%
Rattus norvegicus [3]
  Change: -17%
[9]
  Ratio: 79
Rattus norvegicus [4]
  Change: 33%
Rattus norvegicus [6]
  Change: -26%

## CC(C)(C)c1ccc(-c2nc3ccccc3c(=O)o2)cc1
Rattus norvegicus [7]
  Change: -24%
Rattus norvegicus [3]
  Change: -26%
Rattus norvegicus [4]
  Change: 49%
Rattus norvegicus [5]
  Change in HDL/total cholesterol ratio: 131
Rattus norvegicus [8]
  Change: -32%
Rattus norvegicus [6]
  Change: -41%

## CC(C)(C)c1ccc(C(=O)Nc2ccc(Br)cc2C(N)=O)cc1
Rattus norvegicus [1]
  Change: 4%
Rattus norvegicus [2]
  Change: 29%
Rattus norvegicus [3]
  Change: -11%
Rattus norvegicus [4]
  Change: -1%
Rattus norvegicus [5]
  Change in HDL/total cholesterol ratio: 4
Rattus norvegicus [6]
  Change: -8%

## CCCCc1ccc2nc(-c3ccc(C(C)(C)C)cc3)oc(=O)c2c1
Rattus norvegicus [1]
  Change: -3%
Rattus norvegicus [2]
  Change: -32%
Rattus norvegicus [3]
  Change: 22%
Rattus norvegicus [4]
  Change: 65%
Rattus norvegicus [5]
  Change in HDL/total cholesterol ratio: 69
Rattus norvegicus [6]
  Change: -4%

## Cc1ccc2nc(-c3ccc(C(C)(C)C)cc3)n(C)c(=O)c2c1
Rattus norvegicus [1]
  Change: 2%
Rattus norvegicus [2]
  Change: -3%
Rattus norvegicus [3]
  Change: 8%
Rattus norvegicus [4]
  Change: 6%
Rattus norvegicus [5]
  Change in HDL/total cholesterol ratio: -5
Rattus norvegicus [6]
  Change: 2%

## CC(C)(C)c1ccc(-c2nc3ccc(NS(C)(=O)=O)cc3c(=O)o2)cc1
Rattus norvegicus [1]
  Change: -3%
Rattus norvegicus [2]
  Change: -8%
Rattus norvegicus [3]
  Change: 6%
Rattus norvegicus [4]
  Change: 22%
Rattus norvegicus [5]
  Change in HDL/total cholesterol ratio: 27
Rattus norvegicus [6]
  Change: -16%

## COC(=O)c1ccc2nc(-c3ccc(C(C)(C)C)cc3)oc(=O)c2c1
Rattus norvegicus [1]
  Change: -2%
Rattus norvegicus [2]
  Change: -13%
Rattus norvegicus [3]
  Change: 0%
Rattus norvegicus [4]
  Change: 18%
Rattus norvegicus [5]
  Change in HDL/total cholesterol ratio: -4
Rattus norvegicus [6]
  Change: 29%

## CN(C)c1ccc2nc(-c3ccc(C(C)(C)C)cc3)oc(=O)c2c1
Rattus norvegicus [1]
  Change: 10%
Rattus norvegicus [2]
  Change: -12%
Rattus norvegicus [3]
  Change: 16%
Rattus norvegicus [4]
  Change: 26%
Rattus norvegicus [5]
  Change in HDL/total cholesterol ratio: 22
Rattus norvegicus [6]
  Change: -4%

## COc1ccc2nc(-c3ccc(C(C)(C)C)cc3)oc(=O)c2c1
Rattus norvegicus [1]
  Change: -48%
Rattus norvegicus [2]
  Change: -52%
Rattus norvegicus [3]
  Change: -26%
Rattus norvegicus [4]
  Change: 21%
Rattus norvegicus [5]
  Ratio: 52
Rattus norvegicus [6]
  Change: -28%

## CC(C)(C)c1ccc(-c2nc3ccc(N)cc3c(=O)o2)cc1
Rattus norvegicus [1]
  Change: 4%
Rattus norvegicus [2]
  Change: 1%
Rattus norvegicus [3]
  Change: -11%
Rattus norvegicus [4]
  Change: 4%
Rattus norvegicus [5]
  Change in HDL/total cholesterol ratio: 25
Rattus norvegicus [6]
  Change: -25%

## CCCCCCCCc1ccc2nc(-c3ccc(C(C)(C)C)cc3)oc(=O)c2c1
Rattus norvegicus [1]
  Change: -1%
Rattus norvegicus [2]
  Change: -14%
Rattus norvegicus [3]
  Change: -7%
Rattus norvegicus [4]
  Change: 35%
Rattus norvegicus [5]
  Change in HDL/total cholesterol ratio: 29
Rattus norvegicus [6]
  Change: -9%

## CC(C)(C)c1ccc(C(=O)O)cc1
Rattus norvegicus [7]
  Change: -38%
Rattus norvegicus [3]
  Change: -38%
Rattus norvegicus [4]
  Change: -50%
Rattus norvegicus [5]
  Change in HDL/total cholesterol ratio: 60
Rattus norvegicus [8]
  Change: -41%
Rattus norvegicus [6]
  Change: -62%

## CC(C)(C)c1ccc(-c2nc3ccc(C(F)(F)F)cc3c(=O)o2)cc1
Rattus norvegicus [1]
  Change: -40%
Rattus norvegicus [2]
  Change: -45%
Rattus norvegicus [3]
  Change: -6%
Rattus norvegicus [4]
  Change: -8%
Rattus norvegicus [5]
  Change in HDL/total cholesterol ratio: 11
Rattus norvegicus [6]
  Change: -18%

## COC(=O)c1cc(C)ccc1NC(=O)c1ccc(C(C)(C)C)cc1
Rattus norvegicus [1]
  Change: -4%
Rattus norvegicus [2]
  Change: -8%
Rattus norvegicus [3]
  Change: 68%
Rattus norvegicus [4]
  Change: 25%
Rattus norvegicus [5]
  Change in HDL/total cholesterol ratio: 46
Rattus norvegicus [6]
  Change: -20%

## CCOC(=O)C(C)(C)Oc1ccc(Cl)cc1 [CLOFIBRATE]
Rattus norvegicus [7]
  Change: -27%
Rattus norvegicus [3]
  Change: -10%
Rattus norvegicus [4]
  Change: -10%
Rattus norvegicus [5]
  Change in HDL/total cholesterol ratio: 8
Rattus norvegicus [8]
  Change: -48%
Rattus norvegicus [6]
  Change: -30%

## O=C(O)c1cccnc1 [NIACIN]
Rattus norvegicus [7]
  Change: -4%
Rattus norvegicus [3]
  Change: -39%
Rattus norvegicus [4]
  Change: 20%
Rattus norvegicus [5]
  Ratio: 63
Rattus norvegicus [8]
  Change: -3%
Rattus norvegicus [6]
  Change: -29%

— ChEMBL document CHEMBL1124334, “Hypolipidemic 2-[4-(1,1-dimethylethyl)phenyl]-4H-3,1-benzoxazin-4-ones. Structure-activity relationships of a novel series of high-density lipoprotein elevators” (1989)
